Source: ChEMBL document CHEMBL3045565, “Microwave synthesis, characterization and bio-efficacy evaluation of novel chalcone based 6-carbethoxy-2-cyclohexen-1-one and 2H-indazol-3-ol derivatives” (Eur J Med Chem, 2013)
Converted amounts (≈) assume the structure as drawn.

Each compound was assayed on Radical scavenging activity (assay: Antioxidant activity assessed as DPPH free radical scavenging activity at 40 ug/mL after 20 min by UV-Vis spectrophotometric analysis). Details: not given.
Type: functional
Summary of the method: (§1)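 DPPH radical scavenging: samples were held at room temperature for 20 min in the dark, and absorbance was read at 517 nm. The control contained DMSO without compound, and methanol was used for baseline correction. Scavenging percentage was calculated from the absorbances.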
For COc1ccc(C2CC(c3ccc(Cl)c(Cl)c3)=Cc3n[nH]c(O)c32)cc1 (stereo not drawn), the Activity was 48.6%.
For COc1ccc(C2CC(c3ccc(OC)c(OC)c3)=Cc3n[nH]c(O)c32)cc1 (stereo not drawn), the Activity was 12.8%.
Oc1[nH]nc2c1C(c1ccccc1)CC(c1ccccc1)=C2 (stereo not drawn) gave an Activity of 40.3%.

Each compound was assayed on Radical scavenging activity (assay: Antioxidant activity assessed as DPPH free radical scavenging activity at 400 ug/mL after 20 min by UV-Vis spectrophotometric analysis). Details: not given.
Type: functional
Summary of the method: as §1
With COc1ccc(C2CC(c3ccc(Cl)c(Cl)c3)=Cc3n[nH]c(O)c32)cc1 (stereo not drawn) the Activity was 91.3%.
Compound COc1ccc(C2CC(c3ccc(OC)c(OC)c3)=Cc3n[nH]c(O)c32)cc1 (stereo not drawn) has an Activity of 82.6%.
Oc1[nH]nc2c1C(c1ccccc1)CC(c1ccccc1)=C2 (stereo not drawn) gave an Activity of 89.1%.

The compounds below were run on Radical scavenging activity (assay: Antioxidant activity assessed as DPPH free radical scavenging activity at 500 ug/mL after 20 min by UV-Vis spectrophotometric analysis). Details: not given.
Type: functional
Summary of the method: as §1
COc1ccc(C2CC(c3ccc(Cl)c(Cl)c3)=Cc3n[nH]c(O)c32)cc1 (stereo not drawn) showed an Activity of 91.3%.
For COc1ccc(C2CC(c3ccc(OC)c(OC)c3)=Cc3n[nH]c(O)c32)cc1 (stereo not drawn), the Activity was 82.6%.
For Oc1[nH]nc2c1C(c1ccccc1)CC(c1ccccc1)=C2 (stereo not drawn), the Activity was 89.2%.

These compounds were tested on Dickeya chrysanthemi (assay: Antibacterial activity against Erwinia chrysanthemi ITCC B-40 assessed as as growth inhibition at 100 ug/disk after 24 hr by disk diffusion method). Details: ITCC B-40, 24 h, read-out: DIZ.
Type: functional
Summary of the method: (§2)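 Disk diffusion on nutrient agar. Strains kept on NA slants at 37 °C and subcultured in nutrient broth before testing. A log-phase culture was spread on solidified medium, and sterile disks were loaded with compound from DMSO stock. DMSO served as control, with commercial antibiotics for reference. Plates ran 24 h at 37 °C, and inhibition zones (mm) were read in quadruplicate.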
With COc1ccc(C2CC(c3ccc(Cl)c(Cl)c3)=Cc3n[nH]c(O)c32)cc1 (stereo not drawn) the zone of inhibition at 100 µg/disc was 0 mm.
Compound COc1ccc(C2CC(c3ccc(OC)c(OC)c3)=Cc3n[nH]c(O)c32)cc1 (stereo not drawn) has a zone of inhibition at 100 µg/disc of 0 mm.
For Oc1[nH]nc2c1C(c1ccccc1)CC(c1ccccc1)=C2 (stereo not drawn), the zone of inhibition at 100 µg/disc was 0 mm.

What follows are compounds tested on Radical scavenging activity (assay: Antioxidant activity assessed as DPPH free radical scavenging activity at 100 ug/mL after 20 min by UV-Vis spectrophotometric analysis). Details: not given.
Type: functional
Summary of the method: as §1
COc1ccc(C2CC(c3ccc(Cl)c(Cl)c3)=Cc3n[nH]c(O)c32)cc1 (stereo not drawn) was tested, and the Activity was 91.1%.
In the case of COc1ccc(C2CC(c3ccc(OC)c(OC)c3)=Cc3n[nH]c(O)c32)cc1 (stereo not drawn), the Activity is reported as 36.5%.
Compound Oc1[nH]nc2c1C(c1ccccc1)CC(c1ccccc1)=C2 (stereo not drawn) has an Activity of 73.3%.

What follows are compounds tested on Radical scavenging activity (assay: Antioxidant activity assessed as DPPH free radical scavenging activity at 60 ug/mL after 20 min by UV-Vis spectrophotometric analysis). Details: not given.
Type: functional
Summary of the method: as §1
COc1ccc(C2CC(c3ccc(Cl)c(Cl)c3)=Cc3n[nH]c(O)c32)cc1 (stereo not drawn) showed an Activity of 86.1%.
For COc1ccc(C2CC(c3ccc(OC)c(OC)c3)=Cc3n[nH]c(O)c32)cc1 (stereo not drawn), the Activity was 26.3%.
Oc1[nH]nc2c1C(c1ccccc1)CC(c1ccccc1)=C2 (stereo not drawn) gave an Activity of 62.5%.

The compounds below were run on Radical scavenging activity (assay: Antioxidant activity assessed as DPPH free radical scavenging activity at 20 ug/mL after 20 min by UV-Vis spectrophotometric analysis). Details: not given.
Type: functional
Summary of the method: as §1
COc1ccc(C2CC(c3ccc(Cl)c(Cl)c3)=Cc3n[nH]c(O)c32)cc1 (stereo not drawn) was tested, and the Activity was 31%.
For COc1ccc(C2CC(c3ccc(OC)c(OC)c3)=Cc3n[nH]c(O)c32)cc1 (stereo not drawn), the Activity was 5.3%.
With Oc1[nH]nc2c1C(c1ccccc1)CC(c1ccccc1)=C2 (stereo not drawn) the Activity was 10.9%.

Each compound was assayed on Bacillus thuringiensis (assay: Antibacterial activity against Bacillus thuringiensis MTCC 6941 assessed as growth inhibition at 100 ug/disk after 24 hr by disk diffusion method). Details: MTCC 6941, 24 h, read-out: DIZ.
Type: functional
Summary of the method: as §2
For COc1ccc(C2CC(c3ccc(Cl)c(Cl)c3)=Cc3n[nH]c(O)c32)cc1 (stereo not drawn), the zone of inhibition at 100 µg/disc was 0 mm.
COc1ccc(C2CC(c3ccc(OC)c(OC)c3)=Cc3n[nH]c(O)c32)cc1 (stereo not drawn) showed a zone of inhibition at 100 µg/disc of 0 mm.
With Oc1[nH]nc2c1C(c1ccccc1)CC(c1ccccc1)=C2 (stereo not drawn) the zone of inhibition at 100 µg/disc was 0 mm.

These compounds were tested on Pseudomonas aeruginosa (assay: Antibacterial activity against Pseudomonas aeruginosa MTCC 2581 assessed as growth inhibition at 100 ug/disk after 24 hr by disk diffusion method). Details: MTCC 2581, 24 h, read-out: DIZ.
Type: functional
Summary of the method: as §2
COc1ccc(C2CC(c3ccc(Cl)c(Cl)c3)=Cc3n[nH]c(O)c32)cc1 (stereo not drawn) gave a zone of inhibition at 100 µg/disc of 0 mm.
Work on COc1ccc(C2CC(c3ccc(OC)c(OC)c3)=Cc3n[nH]c(O)c32)cc1 (stereo not drawn) yielded a zone of inhibition at 100 µg/disc of 0 mm.
For Oc1[nH]nc2c1C(c1ccccc1)CC(c1ccccc1)=C2 (stereo not drawn), the zone of inhibition at 100 µg/disc was 0 mm.

These compounds were tested on Radical scavenging activity (assay: Antioxidant activity assessed as DPPH free radical scavenging activity at 300 ug/mL after 20 min by UV-Vis spectrophotometric analysis). Details: not given.
Type: functional
Summary of the method: as §1
Compound COc1ccc(C2CC(c3ccc(Cl)c(Cl)c3)=Cc3n[nH]c(O)c32)cc1 (stereo not drawn) has an Activity of 90.7%.
Work on COc1ccc(C2CC(c3ccc(OC)c(OC)c3)=Cc3n[nH]c(O)c32)cc1 (stereo not drawn) yielded an Activity of 75.3%.
For Oc1[nH]nc2c1C(c1ccccc1)CC(c1ccccc1)=C2 (stereo not drawn), the Activity was 89%.

These compounds were tested on Radical scavenging activity (assay: Antioxidant activity assessed as DPPH free radical scavenging activity at 200 ug/mL after 20 min by UV-Vis spectrophotometric analysis). Details: not given.
Type: functional
Summary of the method: as §1
COc1ccc(C2CC(c3ccc(Cl)c(Cl)c3)=Cc3n[nH]c(O)c32)cc1 (stereo not drawn) was tested, and the Activity was 91.5%.
COc1ccc(C2CC(c3ccc(OC)c(OC)c3)=Cc3n[nH]c(O)c32)cc1 (stereo not drawn) gave an Activity of 58.8%.
Oc1[nH]nc2c1C(c1ccccc1)CC(c1ccccc1)=C2 (stereo not drawn) showed an Activity of 90.6%.

Each compound was assayed on Klebsiella pneumoniae (assay: Antibacterial activity against Klebsiella pneumoniae MTCC 7028 assessed as growth inhibition at 100 ug/disk after 24 hr by disk diffusion method). Details: MTCC 7028, 24 h, read-out: DIZ.
Type: functional
Summary of the method: as §2
For COc1ccc(C2CC(c3ccc(Cl)c(Cl)c3)=Cc3n[nH]c(O)c32)cc1 (stereo not drawn), the zone of inhibition at 100 µg/disc was 0 mm.
For COc1ccc(C2CC(c3ccc(OC)c(OC)c3)=Cc3n[nH]c(O)c32)cc1 (stereo not drawn), the zone of inhibition at 100 µg/disc was 0 mm.
Oc1[nH]nc2c1C(c1ccccc1)CC(c1ccccc1)=C2 (stereo not drawn) gave a zone of inhibition at 100 µg/disc of 10 mm.

These compounds were tested on Radical scavenging activity (assay: Antioxidant activity assessed as DPPH free radical scavenging activity after 20 min by UV-Vis spectrophotometric analysis). Details: not given.
Type: functional
Set-up: concentration or dose not given beside the values
Summary of the method: as §1
Work on COc1ccc(C2CC(c3ccc(Cl)c(Cl)c3)=Cc3n[nH]c(O)c32)cc1 (stereo not drawn) yielded an Activity of 48.5% and an IC50 of 40.98 µg/mL (≈ 106 µM).
COc1ccc(C2CC(c3ccc(OC)c(OC)c3)=Cc3n[nH]c(O)c32)cc1 (stereo not drawn) gave an Activity of 12.8% and an IC50 of 146.68 µg/mL (≈ 388 µM).
In the case of Oc1[nH]nc2c1C(c1ccccc1)CC(c1ccccc1)=C2 (stereo not drawn), the Activity is reported as 40.3% and the IC50 is reported as 58.28 µg/mL (≈ 202 µM).

Each compound was assayed on Radical scavenging activity (assay: Antioxidant activity assessed as DPPH free radical scavenging activity at 10 ug/mL after 20 min by UV-Vis spectrophotometric analysis). Details: not given.
Type: functional
Summary of the method: as §1
COc1ccc(C2CC(c3ccc(Cl)c(Cl)c3)=Cc3n[nH]c(O)c32)cc1 (stereo not drawn) was tested, and the Activity was 17.6%.
With COc1ccc(C2CC(c3ccc(OC)c(OC)c3)=Cc3n[nH]c(O)c32)cc1 (stereo not drawn) the Activity was 3.5%.
With Oc1[nH]nc2c1C(c1ccccc1)CC(c1ccccc1)=C2 (stereo not drawn) the Activity was 9.1%.

What follows are compounds tested on Athelia rolfsii (assay: Antifungal activity against Athelia rolfsii ITCC 6181 by food poisoning method). Details: Agroathelia rolfsii.
Type: functional
Summary of the method: (§3)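 Poisoned food technique on PDA at several concentrations. A 5 mm mycelial plug from the growing edge of a 2-week-old colony was placed inoculum-side down at the plate centre. Plates incubated at 27 °C until control growth was nearly complete. Colony diameter measured, percent inhibition calculated against control, LC50 derived. Four replicates per treatment.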
COc1ccc(C2CC(c3ccc(Cl)c(Cl)c3)=Cc3n[nH]c(O)c32)cc1 (stereo not drawn) was tested, and the LC50 was 1030 µg/mL (≈ 2660 µM).
With COc1ccc(C2CC(c3ccc(OC)c(OC)c3)=Cc3n[nH]c(O)c32)cc1 (stereo not drawn) the LC50 was 894 µg/mL (≈ 2360 µM).
Oc1[nH]nc2c1C(c1ccccc1)CC(c1ccccc1)=C2 (stereo not drawn) was tested, and the LC50 was 873 µg/mL (≈ 3030 µM).

What follows are compounds tested on Bacillus pumilus (assay: Antibacterial activity against Bacillus pumilus MTCC 2466 assessed as growth inhibition at 100 ug/disk after 24 hr by disk diffusion method). Details: MTCC 2466, 24 h, read-out: DIZ.
Type: functional
Summary of the method: as §2
With COc1ccc(C2CC(c3ccc(Cl)c(Cl)c3)=Cc3n[nH]c(O)c32)cc1 (stereo not drawn) the zone of inhibition at 100 µg/disc was 0 mm.
COc1ccc(C2CC(c3ccc(OC)c(OC)c3)=Cc3n[nH]c(O)c32)cc1 (stereo not drawn) gave a zone of inhibition at 100 µg/disc of 0 mm.
In the case of Oc1[nH]nc2c1C(c1ccccc1)CC(c1ccccc1)=C2 (stereo not drawn), the zone of inhibition at 100 µg/disc is reported as 0 mm.

What follows are compounds tested on Xanthomonas oryzae (assay: Antibacterial activity against Xanthomonas oryzae ITCC B-47 assessed as as growth inhibition at 100 ug/disk after 24 hr by disk diffusion method). Details: ITCC B-47, 24 h, read-out: DIZ.
Type: functional
For COc1ccc(C2CC(c3ccc(Cl)c(Cl)c3)=Cc3n[nH]c(O)c32)cc1 (stereo not drawn), the zone of inhibition at 100 µg/disc was 0 mm.
With COc1ccc(C2CC(c3ccc(OC)c(OC)c3)=Cc3n[nH]c(O)c32)cc1 (stereo not drawn) the zone of inhibition at 100 µg/disc was 0 mm.
Oc1[nH]nc2c1C(c1ccccc1)CC(c1ccccc1)=C2 (stereo not drawn) showed a zone of inhibition at 100 µg/disc of 0 mm.

These compounds were tested on Radical scavenging activity (assay: Antioxidant activity assessed as DPPH free radical scavenging activity at 80 ug/mL after 20 min by UV-Vis spectrophotometric analysis). Details: not given.
Type: functional
Summary of the method: as §1
Work on COc1ccc(C2CC(c3ccc(Cl)c(Cl)c3)=Cc3n[nH]c(O)c32)cc1 (stereo not drawn) yielded an Activity of 90.4%.
Compound COc1ccc(C2CC(c3ccc(OC)c(OC)c3)=Cc3n[nH]c(O)c32)cc1 (stereo not drawn) has an Activity of 31.1%.
For Oc1[nH]nc2c1C(c1ccccc1)CC(c1ccccc1)=C2 (stereo not drawn), the Activity was 67.3%.

The compounds below were run on Rhizoctonia solani (assay: Antifungal activity against Rhizoctonia solani ITCC 5563 by food poisoning method). Details: not given.
Type: functional
Summary of the method: as §3
In the case of COc1ccc(C2CC(c3ccc(Cl)c(Cl)c3)=Cc3n[nH]c(O)c32)cc1 (stereo not drawn), the LC50 is reported as 776 µg/mL (≈ 2000 µM).
Work on COc1ccc(C2CC(c3ccc(OC)c(OC)c3)=Cc3n[nH]c(O)c32)cc1 (stereo not drawn) yielded an LC50 of 611 µg/mL (≈ 1610 µM).
Oc1[nH]nc2c1C(c1ccccc1)CC(c1ccccc1)=C2 (stereo not drawn) was tested, and the LC50 was 802 µg/mL (≈ 2780 µM).

What follows are compounds tested on Staphylococcus aureus (assay: Antibacterial activity against Staphylococcus aureus MTCC 3160 assessed as growth inhibition at 100 ug/disk after 24 hr by disk diffusion method). Details: MTCC 3160, 24 h, read-out: DIZ.
Type: functional
Summary of the method: as §2
Work on COc1ccc(C2CC(c3ccc(Cl)c(Cl)c3)=Cc3n[nH]c(O)c32)cc1 (stereo not drawn) yielded a zone of inhibition at 100 µg/disc of 0 mm.
For COc1ccc(C2CC(c3ccc(OC)c(OC)c3)=Cc3n[nH]c(O)c32)cc1 (stereo not drawn), the zone of inhibition at 100 µg/disc was 0 mm.
Oc1[nH]nc2c1C(c1ccccc1)CC(c1ccccc1)=C2 (stereo not drawn) showed a zone of inhibition at 100 µg/disc of 0 mm.
